Consider 1 compound from ChEMBL document CHEMBL4396890, “Synthesis, Biological Evaluation, Structure-Activity Relationship, and Mechanism of Action Studies of Quinoline-Metronidazole Derivatives Against Experimental Visceral Leishmaniasis” (J Med Chem, 2019).

Series [1] concerns Leishmania donovani. In words: Induction of apoptosis in Leishmania donovani MHOM/IN/80/Dd8 promastigotes assessed as early apoptotic cells at 50 uM measured after 12 hrs by Annexin V-FITC/propidium iodide staining based assay (reference value: 6.91%). In kind it is functional.
Series [2] has as its system Leishmania donovani. The series can be described thus: Induction of apoptosis in Leishmania donovani MHOM/IN/80/Dd8 promastigotes assessed as late apoptotic cells at 50 uM measured after 24 hrs by Annexin V-FITC/propidium iodide staining based assay (reference value: 0.46%). Format: functional.
Series [3] relates to Leishmania donovani. The series can be described thus: Induction of nitric oxide generation in Leishmania donovani MHOM/IN/80/Dd8 promastigotes assessed as increase in fluorescence at 50 uM measured after 12 hrs by DAF-2DA dye-based flow cytometry relative to control. Format: functional. The method in brief: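 Log-phase promastigotes exposed to 50 μM for 6–18 h, vehicle control 0.1% DMSO, then labelled with 40 μM DAF-2DA. Fluorescence (GMFC) read by flow cytometry and expressed as fold change over vehicle. At least 3 independent experiments in duplicate.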
Background: Flow cytometry measures light scatter and fluorescence of single cells or particles in a stream.

Series [4] has as its system Leishmania donovani. In words: Antileishmanial activity against Leishmania donovani MHOM/IN/80/Dd8 promastigotes infected in BALB/c mouse assessed as reduction in parasite load in liver at 100 mg/kg, ip administered once daily for 5 days measured 7 days post dose by giemsa staining-based assay relative to control. In kind it is functional. On the set-up: scale not given: the % may be the effect or the level left. The method in brief:
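Hamster-passaged strain was transformed to promastigotes. Stationary-phase cells (2 × 10^7 in 0.2 mL PBS) were injected into the tail vein of BALB/c mice. From day 15 post-infection, mice received compound ip in 8% DMSO in PBS for 5 consecutive days, 5 mice per group. Mice were killed day 7 post-treatment. Liver and spleen burden was read from Giemsa-stained stamp smears as LDU.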

Series [5] relates to Leishmania donovani. In words: Induction of mitochondrial potential loss in Leishmania donovani MHOM/IN/80/Dd8 promastigotes assessed as shift in red to green fluorescence at 50 uM after 12 hrs by JC1 dye-based flow cytometry (reference value: 7.37%). In kind it is functional. An outline of the steps:
(§1)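 Exponential-phase promastigotes were incubated with 50 μM compound for 6−48 h, or 0.1% DMSO vehicle. CCCP (50 μM) served as positive control. After JC-1 staining, the red-to-green fluorescence shift was measured by flow cytometry.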

In series [6] the test system is Leishmania donovani. The series can be described thus: Induction of apoptosis in Leishmania donovani MHOM/IN/80/Dd8 promastigotes assessed as late apoptotic cells at 50 uM measured after 48 hrs by Annexin V-FITC/propidium iodide staining based assay (reference value: 0.02%). Format: functional.
Series [7] concerns Leishmania donovani. The series can be described thus: Induction of plasma membrane permeabilization in Leishmania donovani MHOM/IN/80/Dd8 promastigotes assessed as increase in fluorescence at MIC measured after 4 hrs by sytox green dye based flow cytometry relative to 0.1 % triton-X 100. In kind it is functional.
Series [8] in a line: Clearance in BALB/c mouse at 50 mg/kg, po administered via gavage by LC-MS/MS analysis. In kind it is ADME, organism-based. To be noted: in vivo.
The subject of series [9] is Leishmania donovani. In words: Induction of mitochondrial membrane disruption in Leishmania donovani MHOM/IN/80/Dd8 promastigotes assessed as increase in cytochrome c release from mitochondria to cytosol at 50 uM measured after 6 to 48 hrs by immunoblot analysis. Format: functional, organism-based. The method in brief: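 Promastigotes were treated with 50 μM compound for 6−48 h, or 0.1% DMSO for 48 h. Mitochondrial and cytosolic fractions were immunoblotted for cytochrome c, with COX-IV and β-tubulin as fraction loading controls.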

The subject of series [10] is Leishmania donovani. The series can be described thus: Induction of apoptosis in Leishmania donovani MHOM/IN/80/Dd8 promastigotes assessed as late apoptotic cells at 50 uM measured after 24 hrs by Annexin V-FITC/propidium iodide staining based assay (reference value: 0.02%). Format: functional.
A short description of series [11]: AUC (0 to 48 hrs) in BALB/c mouse at 50 mg/kg, po administered via gavage by LC-MS/MS analysis. To be noted: in vivo. On the set-up: time < 48 hr, dose 50 mg/kg, route oral. Format: ADME, organism-based.
In series [12] the test system is Leishmania donovani. The series can be described thus: Antileishmanial activity against Leishmania donovani MHOM/IN/80/Dd8 amastigotes harboring luciferase reporter gene infected in mouse J774 cells assessed as stimulation of host immunity by measuring change in IL10 level at 50 uM after 48 hrs by ELISA. Format: functional, organism-based. An outline of the steps: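 Infected J774 macrophages (24 h infection) were treated with 50 μM compound for 48 h. Culture supernatants were assayed by ELISA for TNF-α and IL-12 (Th1) and for TGF-β and IL-10 (Th2), compared with infected untreated cells.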

Series [13] relates to Leishmania donovani. In words: Induction of mitochondrial potential loss in Leishmania donovani MHOM/IN/80/Dd8 promastigotes at 50 uM by JC1 dye-based flow cytometry. In kind it is functional, organism-based. The settings on record: TDE = time-dependent effect. The method in brief: as §1
Series [14] can be described thus: Cmax in BALB/c mouse at 50 mg/kg, po administered via gavage by LC-MS/MS analysis. In kind it is ADME, organism-based. On the set-up: dose 50 mg/kg, route oral. The settings on record: in vivo.

Active and inactive are the calls of the source. No cut-off for these calls is given here.

For the compound `Cc1cc(-c2ccc(OCCn3c([N+](=O)[O-])cnc3C)cc2)nc2ccccc12`, the Activity in the series on Leishmania donovani [1] is reported as 12.89%; with Leishmania donovani [2] it was 48.14%; with Leishmania donovani [4], 82.5%; in the series with Leishmania donovani [5], 33.15%; in the series with Leishmania donovani [6], 0.41%; in the series with Leishmania donovani [7], 3.63%. Besides, the Activity with Leishmania donovani [10] was 10.04%; with Leishmania donovani [13], “Tde”. The “fold change (FC)” value with Leishmania donovani [3] turned out to be 3.6. Further, in series [8], the CL/F was 45.8 mL/min/kg. For the same compound, the result in the series on Leishmania donovani [9] was Active. The AUC(0-t) at 48 h in series [11] turned out to be 18200 ng·h/mL. Besides, in the series on Leishmania donovani [12], the outcome was inactive. The same compound displayed a Cmax in [14] of 6860 ng/mL.

One may read the CL/F as the apparent clearance, not corrected for the fraction that reaches the circulation. By AUC(0-t) is commonly meant exposure summed from dosing to a finite time, without extrapolation to infinity. A word on the Cmax: it is the peak of the concentration-time curve.
